From ChEMBL document CHEMBL2424587, “Antiproliferative activity of abietane diterpenoids against human tumor cells” (J Nat Prod, 2013)
Active and inactive are the calls of the source. The rule behind the calls is not given here.

Assays:
HL-60 [1] = assay: Induction of apoptosis in human HL60 cells assessed as reduction in mitochondrial membrane potential at 3 uM after 24 hrs by JC-1 staining-based flow cytometry in presence of cyclosporin A; type: functional, cell-based
Method in brief: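 HL-60 cells exposed to 3 μM diterpene for 24 h alongside permeability transition pore inhibitors cyclosporin A (25 μM, 24 h) or bongkrekic acid (25−50 μM, 24 h). Apoptosis was scored by flow cytometry. Mitochondrial membrane potential was read by JC-1 fluorescence on flow cytometry.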

HL-60 [2] = assay: Induction of apoptosis in human HL60 cells assessed as accumulation at sub-G1 phase at 3 uM after 24 hrs by AnnexinV-FITC/propidium iodide staining-based flow cytometry (reference value: 4%)
HL-60 [3] = assay: Induction of apoptosis in human HL60 cells after 24 hrs by flow cytometry in presence of MEK1 inhibitor PD98059; type: functional, cell-based
HL-60 [4] = assay: Cytotoxicity against human HL60 cells after 72 hrs by MTT assay; type: functional, cell-based; details: HL-60, 72 h
Method in brief: (§1)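 MTT assay: 1 × 10^4 exponentially growing cells per well incubated 72 h over a range of compound concentrations; MTT 0.5 mg/mL for 4 h at 37 °C, then 10% SDS in 0.05 M HCl overnight at room temperature in the dark; absorbance at 570 nm. Leukemia and SK-MEL-1 lines grown in RPMI 1640, MCF-7 in DMEM, both with 10% heat-inactivated FBS. IC50 given as mean ± SEM of 3–5 independent experiments, each in triplicate.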

SK-MEL-1 = assay: Cytotoxicity against human SK-MEL-1 cells after 72 hrs by MTT assay; type: functional, cell-based; details: SK-MEL-1, 72 h; method in brief: as §1
HL-60 [5] = assay: Induction of apoptosis in human HL60 cells assessed as procaspase-6 cleavage at 3 uM after 24 hrs by immunoblotting analysis; type: functional, cell-based
Method in brief: (§2)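 HL-60 cells treated 24 h with 3 μM; immunoblots of lysates probed with antibodies that recognize both pro-caspases and cleaved caspases, and for PARP.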

HL-60 [6] = assay: Induction of apoptosis in human HL60 cells assessed as hypodiploid cells after 24 hrs by flow cytometry in presence of caspase-8 inhibitor Z-IETD-FMK; type: functional, cell-based
Method in brief: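 HL-60 cells pretreated 1 h with caspase inhibitor, then given diterpene for 24 h; hypodiploid cells counted by flow cytometry; mean ± SE of three independent experiments in triplicate.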

HL-60 [7] = assay: Induction of apoptosis in human HL60 cells after 24 hrs by flow cytometry in presence of JNK/SAPK inhibitor SP600125; type: functional, cell-based
HL-60 [8] = assay: Induction of intracellular ROS generation in human HL60 cells at 3 uM after 15 mins to 4 hrs by flow cytometry; type: functional, cell-based
Method in brief: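 HL-60 cells given 3 μM diterpene for the indicated times, then loaded with H2-DCF-DA. Fluorescence of oxidized H2DCF was measured by flow cytometry. Three independent experiments.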

HL-60 [9] = assay: Induction of apoptosis in human HL60 cells assessed as PARP cleavage at 3 uM after 24 hrs by immunoblotting analysis; type: functional, cell-based; method in brief: as §2
HL-60 [10] = assay: Induction of apoptosis in human HL60 cells after 24 hrs by flow cytometry in presence of MEK2 inhibitor U0126; type: functional, cell-based
HL-60 [11] = assay: Cell cycle arrest in human HL60 cells assessed as accumulation at G1 phase at 3 uM after 24 hrs by […]propidium iodide staining-based flow cytometry (reference value: 43%); type: functional
HL-60 [12] = assay: Induction of apoptosis in human HL60 cells assessed as dense perinuclear condensation at 3 uM after 24 hrs by transmission electron microscopy; type: functional, cell-based
Method in brief: (§3)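 HL-60 cells incubated 24 h with 3 μM compound and examined by transmission electron microscopy for ultrastructural changes.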

HL-60 [13] = assay: Induction of apoptosis in human HL60 cells assessed as procaspase-7 cleavage at 3 uM after 24 hrs by immunoblotting analysis; type: functional, cell-based; method in brief: as §2
HL-60 [14] = assay: Induction of apoptosis in human HL60 cells assessed as abundant vacuoles at 3 uM after 24 hrs by transmission electron microscopy; type: functional, cell-based; method in brief: as §3
HL-60 [15] = assay: Induction of apoptosis in human HL60 cells after 24 hrs by flow cytometry in presence of p38 MAPK inhibitor SB203580 (reference value: 15.1 +/- 3.8%); type: functional
HL-60 [16] = assay: Induction of apoptosis in human HL60 cells assessed as fragmented and/or condensed nuclei at 3 uM after 24 hrs by transmission electron microscopy; type: functional, cell-based; method in brief: as §3
HL-60 [17] = assay: Induction of ROS-mediated cell death in human HL60 cells at 3 uM after 15 mins to 4 hrs by flow cytometry in presence of NAC; type: functional, cell-based
HL-60 [18] = assay: Cell cycle arrest in human HL60 cells assessed as accumulation at G2-M phase at 3 uM after 24 hrs by […]propidium iodide staining-based flow cytometry (reference value: 4%); type: functional
HL-60 [19] = assay: Induction of apoptosis in human HL60 cells assessed as decrease in Bcl-2 level by Western blotting analysis; type: functional, cell-based
Method in brief: (§4)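 HL-60 cells incubated with the diterpene; whole-cell lysates probed by Western blot for Bcl-2 family proteins, with β-actin as loading control.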

HL-60 [20] = assay: Induction of apoptosis in human HL60 cells assessed as decrease in Bax level by Western blotting analysis; type: functional, cell-based; method in brief: as §4

Compound	Activity (HL-60 [1])	Activity (HL-60 [2]) [%]	Activity (HL-60 [3])	IC50 (HL-60 [4]) [µM]	IC50 (SK-MEL-1) [µM]	Activity (HL-60 [5])	Activity (HL-60 [6])	Activity (HL-60 [7])	Activity (HL-60 [9])	Activity (HL-60 [10])	Activity (HL-60 [15])	Activity (HL-60 [17])	other results
COc1ccc(C(=O)OC2=C(C(C)C)C(=O)C3=C(C2=O)[C@@]2(C)CCCC(C)(C)[C@@H]2[C@H](O)[C@H]3OC(C)=O)cc1	Active	8	Active	2.7	7.2	inactive	Active	Active	Active	Active	–	–	Activity (HL-60 [8]): inactive
CC(=O)O[C@H]1C2=C(C(=O)C(OC(=O)c3ccccc3)=C(C(C)C)C2=O)[C@@]2(C)CCCC(C)(C)[C@@H]2[C@@H]1OC(=O)c1ccccc1	Active	–	Active	3.6	3.1	Active	inactive	Active	Active	Active	Active	inactive	Activity (HL-60 [11]): 30%; Activity (HL-60 [12]): Active; Activity (HL-60 [13]): Active; Activity (HL-60 [14]): Active; Activity (HL-60 [16]): Active; Activity (HL-60 [18]): 16%
CC(=O)O[C@H]1C2=C(C(=O)C(OC(=O)c3ccc(Cl)cc3)=C(C(C)C)C2=O)[C@@]2(C)CCCC(C)(C)[C@@H]2[C@@H]1O	Active	9	–	2.4	4	inactive	Active	–	Active	–	Active	inactive	Activity (HL-60 [19]): Active; Activity (HL-60 [20]): Active
